6 molecules from ChEMBL document CHEMBL1126988, “Quinolone antibacterials containing the new 7-[3-(1-aminoethyl)-1- pyrrolidinyl] side chain: the effects of the 1-aminoethyl moiety and its stereochemical configurations on potency and in vivo efficacy” (J Med Chem, 1993) can be followed below.

Converted amounts (≈) assume the structure as drawn. Bounds are passed on as bounds.

The test system of assay [1] is Escherichia coli. Nature of the assay: Antibacterial activity in vitro against Escherichia coli Vogel. Format: functional. The method, boiled down:
(§1)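 Standard microtitration broth assay against a panel of 10 Gram-positive and Gram-negative organisms. MIC read in µg/mL and averaged over multiple experiments.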

The next assay concerns Enterobacter cloacae. The experiment in a line: Minimum inhibitory concentration in vitro against Enterobacter cloacae MA 2646. Format: functional.
Assay [2] relates to Enterococcus faecalis. The experiment in a line: Minimum inhibitory concentration was evaluated in vitro against Enterococcus faecalis MGH-2. Format: functional. The method, boiled down: as §1
For another assay, the system named is Klebsiella pneumoniae. The experiment in a line: Minimum inhibitory concentration was evaluated in vitro against Klebsiella pneumoniae MGH2. Format: functional. The method, boiled down:
as §1

The species named for assay [3] is Mus musculus. Nature of the assay: Compounds was evaluated for phototoxicity no-effect dose in mouse. Format: functional. Summed up: (§2)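 Depilated female CD-1 mice, five per dose plus controls. Animals are dosed orally and then exposed daily to UV-A (320–400 nm) for 3 h, for up to 4 days or until a definite positive response. Redness or erythema relative to controls, read 24 h after irradiation, counts as positive. Reported as the highest dose with no effect (mg/kg).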

A further assay deals with Providencia rettgeri. The experiment in a line: Minimum inhibitory concentration was evaluated in vitro against Providencia rettgeri M1771. Format: functional. The method, boiled down: as §1
Another assay relates to Pseudomonas aeruginosa. Nature of the assay: Minimum inhibitory concentration was evaluated in vitro against Pseudomonas aeruginosa UI-18. Format: functional. The method, boiled down: as §1
In assay [4] the test system is Staphylococcus aureus. The experiment in a line: Minimum inhibitory concentration was evaluated in vitro against Staphylococcus aureus H 228. Format: functional. Summed up: as §1
Assay [5] deals with Staphylococcus aureus. Nature of the assay: Minimum inhibitory concentration was evaluated in vitro against Staphylococcus aureus UC 76. Format: functional. Summed up:
as §1

In assay [6] the test system is Streptococcus pneumoniae. The experiment in a line: Minimum inhibitory concentration was evaluated in vitro against Streptococcus pneumoniae SV-1. Format: functional. Summed up:
as §1

The test system of assay [7] is Streptococcus pyogenes. The experiment in a line: Antibacterial activity measured as mouse protection against Streptococcus pyogenes C 203 after subcutaneous administration. Format: functional. Particulars: for ED50: Streptococcus pyogenes, C 203, sc, read-out: PD50.
Assay [8] can be described thus: Clonogenic cytotoxicity against hamster V-79 cells. Format: functional, Cricetulus griseus, V79. Summed up: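 Chinese hamster V-79 cells grown overnight, then drug-treated for 3 h at 37 °C. Medium is replaced with fresh medium and cells are incubated 5 days to allow colony formation. IC50 (µg/mL) is the concentration inhibiting colony formation by 50% relative to control.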

In assay [9] the test system is Streptococcus pyogenes. Nature of the assay: Compounds were evaluated in vivo for antibacterial activity for mouse protection against Streptococcus pyogenes C 203 after oral administration. Particulars: for ED50: C 203, po, read-out: PD50. Format: functional.
The subject of assay [10] is Streptococcus pyogenes. The experiment in a line: Minimum inhibitory concentration was evaluated in vitro against Streptococcus pyogenes C 203. Format: functional. The method, boiled down: as §1
The subject of assay [11] is Escherichia coli. Nature of the assay: Antibacterial activity against Escherichia coli Vogel after oral administration in mouse. Format: functional. The conditions noted are these: for ED50: Escherichia coli, po, read-out: PD50.
The subject of assay [12] is Escherichia coli. Nature of the assay: Antibacterial activity against Escherichia coli Vogel after subcutaneous administration in mouse. Format: functional. Particulars: for ED50: Escherichia coli, sc, read-out: PD50.
In assay [13] the test system is Enterococcus faecalis. The experiment in a line: Antibacterial activity expressed as Minimum inhibitory concentration was evaluated in vitro against Enterococcus faecalis MGH-2. Format: functional. Summed up:
as §1

Assay [14] is filed under the species Mus musculus. The experiment in a line: Compound was evaluated for phototoxicity no-effect dose in mouse. Format: functional. Summed up: as §2
In assay [15] the test system is Streptococcus pneumoniae. The experiment in a line: Antibacterial activity expressed as Minimum inhibitory concentration was evaluated in vitro against Streptococcus pneumoniae SV-1. Format: functional. The method, boiled down:
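Standard microtitration broth MIC (μg/mL), averaged from multiple experiments; one of a 10-organism Gram-positive/Gram-negative panel.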

The next assay deals with DNA gyrase (Escherichia coli, UniProt P0AES4+P0AES6). Nature of the assay: Inhibition against DNA gyrase. Format: protein-complex assay.
The subject of assay [16] is Streptococcus pyogenes. Nature of the assay: Compounds were evaluated in vivo for antibacterial activity for mouse protection against Streptococcus pyogenes C 203 after subcutaneous administration. Format: functional. The conditions noted are these: C 203, sc, read-out: PD50.
For assay [17], the species on record is Mus musculus. Nature of the assay: Compounds were evaluated for phototoxicity in mouse and phototoxicity no-effect dose was reported. Format: functional. Summed up: as §2
The subject of assay [18] is Streptococcus pyogenes. The experiment in a line: Compound was evaluated in vivo for antibacterial activity for mouse protection against Streptococcus pyogenes C 203 after subcutaneous administration. The conditions noted are these: sc, read-out: PD50. Format: functional.
Where [19] appears, read: Escherichia coli, read-out: MIC.
Setting [20] is: Enterobacter cloacae, read-out: MIC.
[21] abbreviates: Enterococcus faecalis, read-out: MIC.
Where [22] appears, read: Klebsiella pneumoniae, read-out: MIC.
[23] abbreviates: Providencia rettgeri, read-out: MIC.
[24] abbreviates: Pseudomonas aeruginosa, read-out: MIC.
The mark [25] stands for this setting: Staphylococcus aureus, read-out: MIC.
The mark [26] stands for this setting: Streptococcus pyogenes, read-out: MIC.

On to `CN[C@@H](C)[C@@H]1CCN(c2nc3c(cc2F)c(=O)c(C(=O)O)cn3C2CC2)C1` (mixture of isomers), for which the MIC is 0.1 µg/mL in the assay on Escherichia coli [1] (setting [19]); 0.1 µg/mL with Enterobacter cloacae (setting [20]); 0.1 µg/mL with Enterococcus faecalis [2] (setting [21]); 0.2 µg/mL in the assay on Klebsiella pneumoniae (setting [22]); 0.4 µg/mL in the assay on Providencia rettgeri (setting [23]); 1.6 µg/mL with Pseudomonas aeruginosa (setting [24]). For the same molecule, the MIC amounted to 0.1 µg/mL with Staphylococcus aureus [4] (setting [25]), 0.013 µg/mL with Staphylococcus aureus [5], 0.013 µg/mL with Streptococcus pneumoniae [6] and 0.025 µg/mL against Streptococcus pyogenes [10]. The same molecule displayed a Dose in the assay listed under Mus musculus [3] of 18 mg/kg. Further, the PD50 in the assay on Streptococcus pyogenes [7] and with Streptococcus pyogenes [9] was 2 mg/kg throughout. In assay [8], the Cytotoxicity came to 130 µg/mL.

On to `CCn1cc(C(=O)O)c(=O)c2cc(F)c(N3CC[C@@H]([C@@H](C)N)C3)c(F)c21`, for which the MIC in the assay with Escherichia coli [1] (setting [19]) is 0.1 µg/mL (≈ 0.274 µM); in the assay on Enterococcus faecalis [13] it was 0.1 µg/mL (≈ 0.274 µM); in the assay on Enterobacter cloacae (setting [20]) it was 0.1 µg/mL (≈ 0.274 µM); in the assay on Klebsiella pneumoniae (setting [22]), 0.2 µg/mL (≈ 0.547 µM); in the assay on Providencia rettgeri (setting [23]) it was 0.4 µg/mL (≈ 1.09 µM); in the assay with Pseudomonas aeruginosa (setting [24]) it was 1.6 µg/mL (≈ 4.38 µM). The MIC with Staphylococcus aureus [4] (setting [25]) is 0.1 µg/mL (≈ 0.274 µM); with Staphylococcus aureus [5] (setting [25]), 0.025 µg/mL (≈ 0.0684 µM); with Streptococcus pneumoniae [6] (Streptococcus pneumoniae, read-out: MIC), 0.05 µg/mL (≈ 0.137 µM); with Streptococcus pyogenes [10] (setting [26]), 0.05 µg/mL (≈ 0.137 µM). Besides, the ED50 in the assay with Escherichia coli [11] was determined as 15 mg/kg; in the assay on Escherichia coli [12] it was 2 mg/kg; with Streptococcus pyogenes [7] it was 2 mg/kg; in the assay on Streptococcus pyogenes [9] (Streptococcus pyogenes), 19 mg/kg.

As to `NC1CCN(c2nc3c(cc2F)c(=O)c(C(=O)O)cn3C2CC2)C1` (stereo not given), the MIC in the assay on Escherichia coli [1] (setting [19]) was found to be 0.013 µg/mL (≈ 0.0391 µM); in the assay on Enterobacter cloacae (setting [20]) it was 0.025 µg/mL (≈ 0.0752 µM); in the assay on Enterococcus faecalis [2] (setting [21]) it was 0.2 µg/mL (≈ 0.602 µM); in the assay on Klebsiella pneumoniae (setting [22]), 0.025 µg/mL (≈ 0.0752 µM); with Providencia rettgeri (setting [23]) it was 0.05 µg/mL (≈ 0.15 µM); with Pseudomonas aeruginosa (setting [24]), 0.1 µg/mL (≈ 0.301 µM). Further, the MIC with Staphylococcus aureus [4] (setting [25]) was 0.2 µg/mL (≈ 0.602 µM); in the assay with Staphylococcus aureus [5] (setting [25]), 0.013 µg/mL (≈ 0.0391 µM); against Streptococcus pneumoniae [15], 0.2 µg/mL (≈ 0.602 µM); with Streptococcus pyogenes [10] (setting [26]) it was 0.2 µg/mL (≈ 0.602 µM). For the same molecule, the ED50 in the assay with Escherichia coli [11] amounted to 2 mg/kg; with Escherichia coli [12], 0.6 mg/kg; in the assay on Streptococcus pyogenes [7], 14 mg/kg; with Streptococcus pyogenes [9] (Streptococcus pyogenes), 32 mg/kg. For the same molecule, the Dose in the assay listed under Mus musculus [14] was more than 100 mg/kg. Also, in assay [8], the Cytotoxicity worked out at 98 µg/mL. For the same molecule, the IC50 at DNA gyrase was 2.26 µM.

Regarding `CCN[C@@H](C)[C@H]1CCN(c2nc3c(cc2F)c(=O)c(C(=O)O)cn3C2CC2)C1`, the MIC is 0.4 µg/mL (≈ 1.03 µM) in the assay on Escherichia coli [1] (setting [19]); 0.8 µg/mL (≈ 2.06 µM) in the assay with Enterobacter cloacae (setting [20]); 0.8 µg/mL (≈ 2.06 µM) with Enterococcus faecalis [2] (setting [21]); 0.8 µg/mL (≈ 2.06 µM) with Klebsiella pneumoniae (setting [22]); 3.1 µg/mL (≈ 7.98 µM) in the assay on Providencia rettgeri (setting [23]); 6.3 µg/mL (≈ 16.2 µM) in the assay on Pseudomonas aeruginosa (setting [24]). Also, the MIC with Staphylococcus aureus [4] (setting [25]) turned out to be 0.8 µg/mL (≈ 2.06 µM); in the assay on Staphylococcus aureus [5] (setting [25]), 0.4 µg/mL (≈ 1.03 µM); in the assay on Streptococcus pneumoniae [15] it was 0.2 µg/mL (≈ 0.515 µM); with Streptococcus pyogenes [10] (setting [26]), 0.4 µg/mL (≈ 1.03 µM). For the same molecule, the ED50 in the assay on Streptococcus pyogenes [16] and in the assay with Streptococcus pyogenes [9] was 12 mg/kg in each case.

As for `CN[C@H](C)[C@H]1CCN(c2cc3c(cc2F)c(=O)c(C(=O)O)cn3C2CC2)C1` (mixture of isomers), the minimum inhibitory concentration (MIC) with Escherichia coli [1] was 0.2 µg/mL; in the assay on Enterobacter cloacae, 0.2 µg/mL; with Enterococcus faecalis [2], 0.1 µg/mL; with Klebsiella pneumoniae, 0.4 µg/mL; in the assay on Providencia rettgeri, 0.8 µg/mL; against Pseudomonas aeruginosa, 1.6 µg/mL. Moreover, the MIC came out at 0.2 µg/mL against Staphylococcus aureus [4], 0.05 µg/mL in the assay with Staphylococcus aureus [5], 0.05 µg/mL against Streptococcus pneumoniae [6] and 0.05 µg/mL in the assay with Streptococcus pyogenes [10]. The ED50 stood at 7 mg/kg in the assay on Escherichia coli [11] and 1 mg/kg in the assay with Escherichia coli [12]. The Phototoxicity in the assay listed under Mus musculus [17] is 100 mg/kg. Moreover, the PD50 with Streptococcus pyogenes [7] amounted to 1 mg/kg; in the assay with Streptococcus pyogenes [9], 7 mg/kg. In assay [8], this molecule displayed a Cytotoxicity of 180 µg/mL.

With `C[C@@H](N)[C@H]1CCN(c2nc3c(cc2F)c(=O)c(C(=O)O)cn3C2CC2)C1` (mixture of isomers), the MIC in the assay on Escherichia coli [1] stood at 0.025 µg/mL; in the assay on Enterobacter cloacae it was 0.05 µg/mL; in the assay with Enterococcus faecalis [2], 0.013 µg/mL; in the assay with Klebsiella pneumoniae it was 0.05 µg/mL; with Providencia rettgeri, 0.1 µg/mL; with Pseudomonas aeruginosa, 0.4 µg/mL. Besides, the MIC was determined as 0.025 µg/mL with Staphylococcus aureus [4], 0.003 µg/mL with Staphylococcus aureus [5], 0.003 µg/mL against Streptococcus pneumoniae [6] and 0.013 µg/mL in the assay on Streptococcus pyogenes [10]. The PD50 in the assay with Escherichia coli [11] stood at 2 mg/kg; with Escherichia coli [12], 0.4 mg/kg; in the assay on Streptococcus pyogenes [9] it was 3 mg/kg. In the assay listed under Mus musculus [14], this molecule gave a Dose of 30 mg/kg. The Cytotoxicity in [8] was found to be 33 µg/mL. Besides, in the assay with Streptococcus pyogenes [18], the ED50 was found to be 1 mg/kg. On DNA gyrase, this molecule showed an IC50 of 2.08 µM.

What is called MIC is the lowest concentration that inhibits growth of the organism. What is called IC50 is the midpoint of a concentration-inhibition curve.
